# Screening data deposited in PubChem BioAssay by several laboratories.
# L929 necroptosis – inhibitors of zVAD-triggered necroptosis, primary screen, L929 cells. 0.38% of 220,000 active. viability rescue, % at 10 µM. L929 zVAD necroptosis rescue, ATP luminescence, 24 h; with zVAD 60 µM. AID 1377, 2008;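 active = activation, scaled between plate controls, above about 75%, limit read from the data; inactive = activation under that limit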;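 note: 0% = zVAD with DMSO and 100% = DMSO alone without zVAD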
# M18AAP inhibitor – PfM18AAP inhibitors, malaria aminopeptidase, primary screen, biochemical, QFRET, recombinant enzyme | M18 aspartyl aminopeptidase (Plasmodium falciparum 3D7) | H-Glu-NHMec fluorogenic cleavage | inhibition, % at 7.35 µM | 1.2% of 290,000 active;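 active = inhibition above the campaign mean inhibition over all tested compounds plus 3 SD, cut at about 28% in these data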;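 note: 0% = plate median of test compound wells and 100% = 2 mM ZnCl2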
# RBBP9 inh – human RBBP9 inhibitors, primary screen, biochemical, fluorescence polarization, FP-Rh probe, HTS; 0.2% of 220,000 active; inhibition, % at 7.94 µM; recombinant RBBP9; Serine hydrolase RBBP9 (Homo sapiens), O75884;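 active = inhibition above the campaign mean of all tested compounds plus 3 SD, cut at about 14% in these data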;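 note: plate controls were DMSO wells with RBBP9 for no effect and wells lacking RBBP9 protein for full effect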
# Target sequence (O75884 whole entry, looked up): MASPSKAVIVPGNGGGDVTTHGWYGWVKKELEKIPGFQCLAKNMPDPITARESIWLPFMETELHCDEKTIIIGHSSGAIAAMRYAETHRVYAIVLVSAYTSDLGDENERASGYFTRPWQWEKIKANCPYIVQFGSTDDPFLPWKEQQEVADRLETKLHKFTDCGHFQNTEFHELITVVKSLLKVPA
#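 System: RBBP9 protein / Quantity: 2.5 µM RBBP9 dispensing solution, before mixing / Also added: Serine-hydrolase probe FP-Rh, 375 nM pre-mixing / Dosing: 7.94 µM single dose, 0.794% DMSO / Timing: enzyme-compound preincubation 30 min, then probe labeling 45 min, 25 °C / Signal: FP readout at 525/598 nm / Controls: DMSO-treated enzyme wells and wells lacking RBBP9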
# TNF necrop inh – inhibitors of TNF-alpha triggered necroptosis, primary screen, cell-based, Jurkat FADD-/-, single concentration | AID 463075, 2010 | activation (protection from cell death), % at 10 µM | 0.068% of 220,000 active | Jurkat FADD-/- TNF necroptosis rescue, ATP luminescence, 24 h; 0 = TNF only, 100 = no-TNF cells;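 active = activation, meaning protection from cell death, of at least 50% relative to plate controls; inactive = activation below 50%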;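 note: necroptosis triggered by 40 ng/mL TNF-alpha added together with compound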
# TbHK1 inh – Trypanosoma brucei hexokinase 1 inhibitors, primary screen, biochemical, G6PDH-coupled NADH absorbance, MLSCN library; recombinant TbHK1, G6PDH-coupled NADH A340; inhibition, % at 10 µM; 0.11% of 220,000 active;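 active = inhibition of 50% or more in the single-dose primary screen; inactive = inhibition below 50%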
# Hep lipid drop – inhibitors of hepatocyte lipid droplet formation, primary screen, imaging, high-throughput imaging, BODIPY stain; AML12 mouse hepatocytes, oleate lipid droplets; inhibition, % at 6.5 µM; 0.4% of 240,000 active;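 active = lipid droplet intensity inhibited by at least 50%, with more than 500 cells counted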
#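 System: AML12 hepatocytes (mouse). Probe or stimulus: oleic acid at 100 µM to induce lipid droplet formation. Times: overnight treatment with compound plus oleate. Detection: Image-based BODIPY and DAPI two-channel analysis. Evaluation: percent inhibition of filter-corrected integrated lipid droplet intensity per well.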
# Hep lipid conf – hepatocyte lipid droplet accumulation inhibitors, confirmation, imaging, AML12 mouse hepatocytes, single concentration, high-content; AID 463183, 2010; BODIPY lipid droplet imaging; droplets induced with 100 µM oleic acid; inhibition, % at 5.2 µM; 65% of 870 active; shares compounds with Hep lipid drop;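 active = inhibition of lipid droplet metric at least 50%, with more than 300 cells in each of four replicates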;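 note: plate controls were DMSO with oleic acid for no effect and 5 µM Triacsin-C for full effect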
# AML12 tox img – AML12 hepatocyte cytotoxicity, counter-screen for hepatic lipid droplet formation project, imaging, DAPI nuclear morphology imaging. z-score at 5 µM. AML12 mouse hepatocytes; hits give high values; cells fed 100 µM oleate overnight. shares compounds with Hep lipid drop. 3% of 870 active; in the data active = z-score above about 6.3;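 note: compound exposure lasted overnight at 37 °C before fixation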
# AML12 tox ATP – AML12 hepatocyte cytotoxicity, confirmation, cytotoxicity control for hepatic lipid droplet formation project, cell-based, single concentration | 530 tested, under 10 active | shares compounds with Hep lipid drop | AML12 mouse hepatocyte viability, ATP luminescence; cells loaded with 100 µM oleic acid | cytotoxicity, % at 50 µM;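 active = cytotoxicity above 50% in each of four replicates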;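 note: compound exposure lasted overnight at 37 °C before the ATP read; 0% = DMSO-treated cells and 100% = wells with no cells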
# Starred values were filed as active, the others as inactive; . = no result shown. In the library only some 2% were active in any assay of this set; here they are far more common.
SMILES,L929 necroptosis,M18AAP inhibitor,RBBP9 inh,TNF necrop inh,TbHK1 inh,Hep lipid drop,Hep lipid conf,AML12 tox img,AML12 tox ATP
NNC(=O)c1cc2c(s1)CCCCCC2,0,4,-15,1,0,.,.,.,.
CN1C=CC2=C(C#N)C(N)C(C#N)(C#N)[C@H](c3ccccc3)[C@H]2C1 (stereo partly specified),0,1,-8,1,0,-4,.,.,.
COc1cccc(N=Nc2ccc3ccccc3c2O)c1,.,-8,.,.,.,75*,70,-0.23,61*
COc1ccc(CCNC(=O)CCc2cn(C)c3ccccc23)c(OC)c1OC,.,-5,.,.,.,86*,99*,0.84,.
O=c1cc(CO)oc(CN2CCN(c3ccccc3)CC2)c1O,0,18,5,-2,-1,.,.,.,.
CC1=C(/C=N/Nc2ccc([N+](=O)[O-])cc2[N+](=O)[O-])C(C)(C)CCC1,0,-5,-3,-2,16,72*,115*,-0.82,-13
CN(CC(O)COc1ccc2ccccc2c1)C1CCCCC1 (stereo unspecified),.,2,.,.,.,-4,.,.,.
Cc1cccc(Oc2ccc(Cl)cc2N)c1,0,-4,-7,-3,10,58*,29,-0.35,.
Cc1ccc(C(=O)NCCNC(=O)c2ccc(C)nc2)cc1,.,-2,.,.,.,56*,91*,-0.25,7
COc1ccccc1Nc1ccc(NS(=O)(=O)c2ccc(C(C)=O)cc2)cc1,.,-42,.,.,.,99*,94*,0.79,.
Cc1cc(N2CCOCC2)n2nc(C)c(-c3ccccc3)c2n1,10,-10,-5,1,-22,.,.,.,.
Cc1ccc(NC(=O)CSc2nc3ccccc3nc2N2CCCC2)cc1,.,0,.,.,.,70*,104*,0.86,4
CC(Nc1cc(C)cc(C)c1)=[N+](C)CCNS(=O)(=O)c1ccc(Cl)cc1,.,-3,.,.,.,-1,.,.,.
Cc1ccc(-n2c(SCC(=O)Nc3cccc(S(N)(=O)=O)c3)nc3ccccc32)cc1,0,9,-19,0,25,-3,.,.,.
CCc1c(O)nc(SCC(=O)N2CCc3cc(OC)c(OC)cc3[C@@H]2C)[nH]c1=O,.,2,.,.,.,-2,.,.,.
Cc1ccc(NC(=O)CSc2nnc(C)c(=O)n2N)cc1Cl,.,8,.,.,.,63*,97*,-0.51,12
O=C(CCc1nnc2ccc(NCc3ccco3)nn12)Nc1ccccn1,.,26,.,.,.,17,.,.,.
CCCOc1cccc(C(=O)NCCNC(=O)c2ccc(C)nc2)c1,.,4,.,.,.,51*,83*,-0.15,4
O=C(Nc1cccc(Cl)c1)N(CCN1CCOCC1)Cc1cccc(Cl)c1,0,-7,-10,-3,-15,-18,.,.,.
